Measured values taken from ChEMBL document CHEMBL1124344, “5-Piperazinylalkyl-2(3H)-oxazolones with neuroleptic activity” (J Med Chem, 1989).

Experiments:
Type in all cases: functional
Rattus norvegicus [1] = test: Activity to evoke catalepsy in rats, by administering perorally at a dose of 200 mg/kg; details: route oral
Outline: (§1)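 Rats fasted overnight and given oral doses in arabic gum suspension (10 mL/kg), 1 h before screening or 1 and 5 h before profile testing. Forelegs placed on a horizontal bar 7 cm high, three times at 5-min intervals. Immobility of at least 15 s counts as catalepsy. ED50 is the dose giving catalepsy in 50% of rats, by probit analysis. Parenthetical entries give the maximal dose and percent activity.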

Rattus norvegicus [2] = test: Activity to evoke catalepsy, after 1 hour of peroral administration in rats at a dose of 200 mg/kg; details: route oral; outline: as §1
Mus musculus [3] = test: Anticonvulsant activity against pentylenetetrazole-induced convulsions, after 5 hour of peroral administration in mouse at a dose of 100 mg/kg; details: route oral
Outline: (§2)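 Compounds were dosed as bases suspended in arabic gum at 10 mL/kg orally, after an overnight fast, with vehicle controls. Protection meant no bilateral forepaw clonic seizures or head twitches (tryptamine), or no tonic hind-limb extension (the other two). ED50 is the dose protecting 50%, by probit analysis.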

Mus musculus [4] = test: Anticonvulsant activity against electroshock-induced convulsions, after 5 hour of peroral administration in mouse at a dose of 100 mg/kg; details: route oral; outline: as §2
Mus musculus [5] = test: Effect on skeletal muscle tone, after 5 hour of peroral administration in mouse at a dose of 200 mg/kg; details: Muscle tissue, route oral
Outline: (§3)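 Male mice were placed for 1 h on a 60° inclined wire screen just after dosing and 4 h later. In a second test, trained mice hung by the forepaws from a horizontal 1.8 mm wire 15 cm up; normal mice touch it with a hind paw within 2 s and stay ≥1 min. ED50 is the dose making 50% fall. Dosing was oral in gum arabic suspension at 10 mL/kg after an overnight fast.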

Rattus norvegicus [6] = test: Antagonistic activity against apomorphine-induced stereotypy, after 1 hour of peroral administration in rats at a dose of 100 mg/kg; details: route oral
Outline: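 Male rats fasted overnight and given oral doses in arabic gum suspension (10 mL/kg) 1 h, or 1 and 5 h, before challenge. Apomorphine 3 mg/kg iv, with stereotypy observed 20 min later. ED50 is the dose inhibiting stereotypy in 50% of rats, per Janssen's method. Parenthetical entries give the maximal dose and percent activity.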

Mus musculus [7] = test: Inhibitory activity against tremorine-induced tremors, after 5 hour of peroral administration in mouse at dose 7.5 mg/kg; details: route oral
Outline: (§4)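 Male mice fasted overnight, dosed orally with arabic gum suspension (10 mL/kg) 1 or 5 h before test, vehicle controls included. Tremorine 20 mg/kg ip given 1 h after compounds; central (tremor) and peripheral (salivation) parasympathetic signs recorded. ED50 = dose protecting 50% of animals, by probit analysis.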

Mus musculus [8] = test: Inhibitory activity against tremorine-induced tremors, after 1 hour of peroral administration in mouse at dose 7.5 mg/kg; details: route oral; outline: as §4
Mus musculus [9] = test: Anticonvulsant activity against electroshock-induced convulsions, after 5 hour of peroral administration in mouse at dose of 100 mg/kg; details: route oral; outline: as §2
Mus musculus [10] = test: Inhibitory activity against tremorine-induced tremors, after 1 hour of peroral administration in mouse at dose of 60 mg/kg; details: route oral; outline: as §4
Mus musculus [11] = test: Anticonvulsant activity against electroshock-induced convulsions, after 1 hour of peroral administration in mouse at dose of 100 mg/kg; details: route oral; outline: as §2
Mus musculus [12] = test: Contractile activity in skeletal muscles, after 1 hour of peroral administration in mouse at dose of 0 mg/kg; details: Muscle tissue, route oral; outline: as §3
Mus musculus [13] = test: Anticonvulsant activity against pentylenetetrazole-induced convulsions, after 5 hour of peroral administration in mouse at dose of 100 mg/kg; details: route oral; outline: as §2
Mus musculus [14] = test: Anticonvulsant activity against tryptamine-induced convulsions, after 5 hour of peroral administration in mouse at dose of 40 mg/kg; details: route oral; outline: as §2
Mus musculus [15] = test: Anticonvulsant activity against pentylenetetrazole-induced convulsions, after 1 hour of peroral administration in mouse at dose of 100 mg/kg; details: route oral; outline: as §2
Mus musculus [16] = test: Activity of inclined screen in mouse, after 5 hour of peroral administration in mouse at dose of 100 mg/kg; details: route oral
Outline: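 Male mice dosed orally (arabic gum suspension, 10 mL/kg, fasted overnight) 1 or 5 h before testing. Placed for 1 h on a wire screen bent at 60° to the horizontal. Ataxic or miorelaxed mice slide off. ED50 is the dose at which 50% of mice fall, by probit analysis. Ten animals per dose, with vehicle controls.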

Mus musculus [17] = test: Contractile activity in skeletal muscles, after 1 hour of peroral administration in mouse at dose 30 mg/kg; details: Muscle tissue, route oral; outline: as §3
Mus musculus [18] = test: Inhibitory activity against tremorine-induced tremors, after 1 hour of peroral administration in mouse at dose 20 mg/kg; details: route oral; outline: as §4
Mus musculus [19] = test: Inhibitory activity against tremorine-induced tremors, after 5 hour of peroral administration in mouse; details: po
Mus musculus [20] = test: Anticonvulsant activity against pentylenetetrazole-induced convulsions, after 1 hour of peroral administration in mouse at a dose of 20 mg/kg; details: route oral; outline: as §2
Mus musculus [21] = test: Effect on skeletal muscle tone, after 5 hour of peroral administration in mouse at a dose of 100 mg/kg; details: Muscle tissue, route oral; outline: as §3
Mus musculus [22] = test: Inhibition of spontaneous motor activity after 5 hour of peroral administration in mouse; details: po
Outline: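 Mice in groups of five were dosed orally with gum arabic suspensions at 10 mL/kg after an overnight fast, with a vehicle control group. Locomotion was counted for 10 min in a photocell activity cage, in at least two groups per dose. ED50, by probit analysis, is the dose giving 50% inhibition against controls.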

Rattus norvegicus [23] = species on record: Rattus norvegicus; test: Body weight gain, after 2 hour of period of conditioned feeding in rats,
Outline: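 Female rats (250–280 g) were kept singly on a 22-h food deprivation schedule, with pellets 10–12 a.m. and water always available. After 30–40 days of training they were dosed 1 h before the 2-h feeding and weighed before and after it. Weight gain was expressed as a percentage of the two preceding control days. ED50 is the dose giving 50% reduction.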

SMILES: O=c1[nH]c(-c2ccc(F)cc2)c(CCN2CCN(c3cc(Cl)cc(Cl)c3)CC2)o1 [LODIPERONE]
- inhibition in vivo at 200 mg/kg (Rattus norvegicus [1]): 0%
- inhibition in vivo at 200 mg/kg (Rattus norvegicus [2]): 0%
- inhibition in vivo at 100 mg/kg (Mus musculus [3]): 0%
- inhibition in vivo at 100 mg/kg (Mus musculus [4]): 0%
- inhibition in vivo at 200 mg/kg (Mus musculus [5]): 0%
- inhibition in vivo at 100 mg/kg (Rattus norvegicus [6]): 0%

SMILES: CN(C)CCCN1c2ccccc2Sc2ccc(Cl)cc21 [CHLORPROMAZINE]
- inhibition in vivo at 7.5 mg/kg (Mus musculus [7]): 15%
- inhibition in vivo at 7.5 mg/kg (Mus musculus [8]): 0%

SMILES: COc1ccccc1N1CCN(CCc2oc(=O)[nH]c2-c2ccc(F)cc2)CC1 [ZOLOPERONE]
- inhibition in vivo at 100 mg/kg (Mus musculus [9]): 0%
- inhibition in vivo at 60 mg/kg (Mus musculus [10]): 10%
- inhibition in vivo at 100 mg/kg (Mus musculus [11]): 0%
- ED50 (Mus musculus [12]): 179 mg/kg
- inhibition in vivo at 100 mg/kg (Mus musculus [13]): 0%
- inhibition in vivo at 40 mg/kg (Mus musculus [14]): 0%
- inhibition in vivo at 100 mg/kg (Mus musculus [15]): 0%
- inhibition in vivo at 100 mg/kg (Mus musculus [16]): 0%

SMILES: O=C(CCCN1CCC(O)(c2ccc(Cl)cc2)CC1)c1ccc(F)cc1 [HALOPERIDOL]
- inhibition in vivo at 30 mg/kg (Mus musculus [17]): 0%
- inhibition in vivo at 20 mg/kg (Mus musculus [18]): 0%
- ED50 (Mus musculus [19]): 20 mg/kg
- inhibition in vivo at 20 mg/kg (Mus musculus [20]): 0%

SMILES: COc1ccccc1N1CCN(CCCC(=O)c2ccc(F)cc2)CC1 [FLUANISONE]
- inhibition in vivo at 100 mg/kg (Mus musculus [21]): 0%
- ED50 (Mus musculus [22]): 15.7 mg/kg
- ED50 (Rattus norvegicus [23]): 6 mg/kg
